In ChEMBL document CHEMBL4257550, “Novel hybrids derived from aspirin and chalcones potently suppress colorectal cancer in vitro and in vivo” (Medchemcomm, 2018):
Active and inactive are the calls of the source. No cut-off for these calls is given here.

Legend:
HCT-8 [1] = assay: Antiproliferative activity against human HCT8 cells at 10 uM after 72 hrs by MTT assay relative to control; assay type: functional
In short: (§1)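 Cells treated with or without compound at 10 μM for 72 h, proliferation measured by MTT (4 h, formazan in DMSO, 570 nm). Inhibition (%) relative to untreated cells; mean ± SD of three independent experiments.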

DLD-1 [2] = assay: Antiproliferative activity against human DLD1 cells at 10 uM after 72 hrs by MTT assay relative to control; assay type: functional; in short: as §1
HCT-8 [3] = assay: Antiproliferative activity against human HCT8 cells after 72 hrs by MTT assay; assay type: functional, cell-based; details: HCT-8, 72 h
In short: (§2)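 HCT-8, DLD-1 and CCD841 cells seeded in 96-well plates, exposed to vehicle or compound for 72 h. MTT (5 mg/mL in PBS) added for a further 4 h, formazan dissolved in DMSO, absorbance read at 570 nm. IC50 taken as the concentration inhibiting 50% of proliferation; mean ± SD of three independent experiments.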

DLD-1 [4] = assay: Antiproliferative activity against human DLD1 cells after 72 hrs by MTT assay; assay type: functional, cell-based; details: DLD-1, 72 h; in short: as §2
[5] = Cytotoxicity against human CCD-841 cells after 72 hrs by MTT assay; assay type: cell-based; details: CCD-841, 72 h; in short: as §2
HCT-8 [6] = assay: Cell cycle arrest in human HCT8 cells assessed as accumulation at G1 phase at 2.5 uM after 24 hrs by propidium iodide staining based flow cytometry (reference value: 48.08%); assay type: functional
HCT-8 [7] = assay: Antitumor activity against human HCT8 cells xenografted in BALB/c mouse assessed as reduction in tumor volume at 60 mg/kg, ip administered daily for 32 days measured every 4 days during compound dosing; assay type: functional, organism-based
In short: (§3)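 Male BALB/c nude mice (5–6 weeks, 18–20 g) inoculated s.c. with 1 × 10^7 HCT-8 cells. At tumours of 180–200 mm³, mice randomized and dosed i.p. daily for 32 days with 60 mg/kg or an equal volume of Tween 80/PBS (5:95) vehicle. Caliper length and width every 4 days, TV = width² × length/2. Tumour weight and body weight also recorded; n = 6 per group, mean ± SD.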

HCT-8 [8] = assay: Induction of apoptosis in human HCT8 cells assessed as early apoptotic cells at 5 uM after 24 hrs by Annexin V-FITC/propidium iodide staining based flow cytometry (reference value: 0.25%); assay type: functional
HCT-8 [9] = assay: Induction of apoptosis in human HCT8 cells after 24 hrs by Annexin V-FITC/propidium iodide staining based flow cytometry; assay type: functional, cell-based
HCT-8 [10] = assay: Induction of reactive oxygen species generation in human HCT8 cells at 2.5 to 10 uM after 24 hrs by DCFH-DA staining based flow cytometry; assay type: functional, cell-based
In short: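 HCT-8 cells exposed to 0, 2.5, 5 or 10 μM for 24 h, loaded with 10 μM DCFH-DA at 37 °C for 20 min, washed three times in PBS. Intracellular ROS as DCF fluorescence by flow cytometry, Ex/Em 488/530 nm.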

HCT-8 [11] = assay: Induction of apoptosis in human HCT8 cells assessed as early apoptotic cells at 10 uM after 24 hrs by Annexin V-FITC/propidium iodide staining based flow cytometry (reference value: 0.25%); assay type: functional
Mus musculus = assay: Toxicity in BALB/c mouse xenografted with human HCT8 cells assessed as change in body weight at 60 mg/kg, ip administered daily for 32 days; assay type: organism-based; details: in vivo, 768 h; in short: as §3
HCT-8 [12] = assay: Induction of apoptosis in human HCT8 cells assessed as increase in cleaved caspase3 expression after 24 hrs by Western blotting analysis; assay type: functional, cell-based
In short: (§4)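 HCT-8 cells (1 × 10^6/well, six-well plates) left overnight, then given 0.1% DMSO or compound (0, 2.5, 5, 10 μM) for 24 h. Lysed 30 min at 4 °C, cleared at 15000 rpm, protein by BCA. 20 μg per lane on 7.5% SDS-PAGE, moved to PVDF, blocked in 5% milk/TBS-0.05% Tween 20. Probed for caspase 3, cleaved caspase 3, PARP, cleaved PARP and GAPDH; ECL detection.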

HCT-8 [13] = assay: Cell cycle arrest in human HCT8 cells assessed as accumulation at S phase at 2.5 uM after 24 hrs by propidium iodide staining based flow cytometry (reference value: 36.19%); assay type: functional
[14] = Selectivity index, ratio of IC50 for human CCD-841 cells to IC50 for DLD1 human cells; assay type: toxicity; details: CCD-841 cells versus DLD1 cells
In short: (§5)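 Ratio of the CCD841 MTT IC50 to the HCT-8 or DLD-1 IC50, each IC50 from a 72 h MTT assay (570 nm), mean of three independent experiments.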

HCT-8 [15] = assay: Induction of apoptosis in human HCT8 cells assessed as late apoptotic cells at 10 uM after 24 hrs by Annexin V-FITC/propidium iodide staining based flow cytometry (reference value: 2.4%); assay type: functional
HCT-8 [16] = assay: Cell cycle arrest in human HCT8 cells assessed as accumulation at G2 phase at 2.5 uM after 24 hrs by propidium iodide staining based flow cytometry (reference value: 23.77%); assay type: functional
HCT-8 [17] = assay: Cell cycle arrest in human HCT8 cells assessed as accumulation at S phase at 5 uM after 24 hrs by propidium iodide staining based flow cytometry (reference value: 36.19%); assay type: functional
HCT-8 [18] = assay: Induction of apoptosis in human HCT8 cells assessed as early apoptotic cells at 2.5 uM after 24 hrs by Annexin V-FITC/propidium iodide staining based flow cytometry (reference value: 0.25%); assay type: functional
HCT-8 [19] = assay: Cell cycle arrest in human HCT8 cells assessed as accumulation at G0/G1 phase after 24 hrs by propidium iodide staining based flow cytometry; assay type: functional
[20] = Selectivity index, ratio of IC50 for human CCD-841 cells to IC50 for HCT8 human cells; assay type: toxicity; details: CCD-841 cells versus HCT8 cells, read-out: Ratio IC50; in short: as §5
HCT-8 [21] = assay: Cell cycle arrest in human HCT8 cells assessed as accumulation at S phase at 10 uM after 24 hrs by propidium iodide staining based flow cytometry (reference value: 36.19%); assay type: functional
HCT-8 [22] = assay: Induction of apoptosis in human HCT8 cells assessed as increase in cleaved PARP expression after 24 hrs by Western blotting analysis; assay type: functional, cell-based; in short: as §4
HCT-8 [23] = assay: Cell cycle arrest in human HCT8 cells assessed as accumulation at G2 phase at 5 uM after 24 hrs by propidium iodide staining based flow cytometry (reference value: 23.77%); assay type: functional
HCT-8 [24] = assay: Induction of apoptosis in human HCT8 cells assessed as late apoptotic cells at 2.5 uM after 24 hrs by Annexin V-FITC/propidium iodide staining based flow cytometry (reference value: 2.4%); assay type: functional
HCT-8 [25] = assay: Induction of apoptosis in human HCT8 cells assessed as late apoptotic cells at 5 uM after 24 hrs by Annexin V-FITC/propidium iodide staining based flow cytometry (reference value: 2.4%); assay type: functional
HCT-8 [26] = assay: Cell cycle arrest in human HCT8 cells assessed as accumulation at G1 phase at 5 uM after 24 hrs by propidium iodide staining based flow cytometry (reference value: 48.08%); assay type: functional
HCT-8 [27] = assay: Cell cycle arrest in human HCT8 cells assessed as accumulation at G1 phase at 10 uM after 24 hrs by propidium iodide staining based flow cytometry (reference value: 48.08%); assay type: functional
HCT-8 [28] = assay: Antitumor activity against human HCT8 cells xenografted in BALB/c mouse assessed as reduction in tumor weight at 60 mg/kg, ip administered daily for 32 days measured every 4 days during compound dosing relative to control; assay type: functional; set-up: scale not given: the % may be the effect or the level left; in short: as §3
HCT-8 [29] = assay: Cell cycle arrest in human HCT8 cells assessed as accumulation at G2 phase at 10 uM after 24 hrs by propidium iodide staining based flow cytometry (reference value: 23.77%); assay type: functional
HCT-8 [30] = assay: Antiproliferative activity against human HCT8 cells after 72 hrs in presence of ASA by MTT assay; assay type: functional, cell-based; details: HCT-8, 72 h; in short: as §2
DLD-1 [31] = assay: Antiproliferative activity against human DLD1 cells after 72 hrs in presence of ASA by MTT assay; assay type: functional, cell-based; details: DLD-1, 72 h; in short: as §2

Structure (SMILES): COc1ccc(/C=C/C(=O)c2ccc(Cl)cc2)c(OC(=O)c2ccccc2OC(C)=O)c1
- Activity (HCT-8 [1]): Active
- Activity (DLD-1 [2]): Active

Structure (SMILES): CC(=O)Oc1ccccc1C(=O)Oc1ccccc1/C=C/C(=O)c1ccc(C)cc1
- Activity (HCT-8 [1]): Active
- Activity (DLD-1 [2]): Active

Structure (SMILES): CC(=O)Oc1ccccc1C(=O)O [ASPIRIN]
- IC50 (HCT-8 [3]): > 100 µM
- IC50 (DLD-1 [4]): > 100 µM

Structure (SMILES): O=c1[nH]cc(F)c(=O)[nH]1 [FLUOROURACIL]
- IC50 [5]: 35.7 µM

Structure (SMILES): COc1cccc(/C=C/C(=O)c2ccc(Cl)cc2)c1OC(=O)c1ccccc1OC(C)=O
- Activity (HCT-8 [1]): Active
- Activity (DLD-1 [2]): Active

Structure (SMILES): COc1ccc(OC(=O)c2ccccc2OC(C)=O)c(/C=C/C(=O)c2ccc(Cl)cc2)c1
- Activity (HCT-8 [6]): 48.08%
- Activity (HCT-8 [7]): Active
- Activity (HCT-8 [8]): 14.22%
- Activity (HCT-8 [9]): Dose-dependent effect
- Activity (HCT-8 [10]): Active
- Activity (HCT-8 [11]): 21.46%
- Activity (Mus musculus): Non-Toxic
- Activity (HCT-8 [12]): Dose-dependent effect
- Activity (HCT-8 [13]): 34.16%
- selectivity ratio [14]: 7.2
- Activity (HCT-8 [15]): 37.01%
- Activity (HCT-8 [16]): 17.76%
- Activity (HCT-8 [17]): 38.16%
- Activity (HCT-8 [18]): 9.7%
- Activity (HCT-8 [19]): Dose-dependent effect
- selectivity ratio [20]: 8
- Activity (HCT-8 [21]): 34.77%
- Activity (HCT-8 [22]): Dose-dependent effect
- IC50 [5]: 19.4 µM
- Activity (HCT-8 [23]): 10.82%
- Activity (HCT-8 [24]): 6.41%
- IC50 (HCT-8 [3]): 2.4 µM
- Activity (HCT-8 [1]): >50%
- Activity (HCT-8 [25]): 13.49%
- IC50 (DLD-1 [4]): 2.7 µM
- Activity (HCT-8 [26]): 51.03%
- Activity (HCT-8 [27]): 56.46%
- Activity (DLD-1 [2]): >50%
- Activity (HCT-8 [28]): 42%
- Activity (HCT-8 [29]): 8.77%

Structure (SMILES): CC(=O)Oc1ccccc1C(=O)Oc1ccccc1/C=C/C(=O)c1ccc([N+](=O)[O-])cc1
- Activity (HCT-8 [1]): >50%
- Activity (DLD-1 [2]): >50%

Structure (SMILES): CC(=O)Oc1ccccc1C(=O)Oc1ccccc1/C=C/C(=O)c1ccc(Br)cc1
- Activity (HCT-8 [1]): Active
- Activity (DLD-1 [2]): Active

Structure (SMILES): CC(=O)Oc1ccccc1C(=O)Oc1ccc(F)cc1/C=C/C(=O)c1ccc(Cl)cc1
- IC50 (HCT-8 [3]): 2.7 µM
- Activity (HCT-8 [1]): >50%
- IC50 (DLD-1 [4]): 3.5 µM
- Activity (DLD-1 [2]): >50%

Structure (SMILES): CC(=O)Oc1ccccc1C(=O)Oc1ccc(Cl)cc1/C=C/C(=O)c1ccc(Cl)cc1
- Activity (HCT-8 [1]): Active
- Activity (DLD-1 [2]): Active

Structure (SMILES): CC(=O)Oc1ccccc1C(=O)Oc1ccc(Br)cc1/C=C/C(=O)c1ccc(Cl)cc1
- Activity (HCT-8 [1]): Active
- Activity (DLD-1 [2]): Active

Structure (SMILES): COc1ccc(O)c(/C=C/C(=O)c2ccc(Cl)cc2)c1
- IC50 (HCT-8 [30]): 6.3 µM
- IC50 (DLD-1 [31]): 6.9 µM
- IC50 (HCT-8 [3]): 19.7 µM
- IC50 (DLD-1 [4]): 14.7 µM

Structure (SMILES): O=C(/C=C/c1cc(F)ccc1O)c1ccc(Cl)cc1
- IC50 (HCT-8 [30]): 9.3 µM
- IC50 (DLD-1 [31]): 8 µM
- IC50 (HCT-8 [3]): 25.6 µM
- IC50 (DLD-1 [4]): 13.2 µM

Structure (SMILES): CC(=O)Oc1ccccc1C(=O)Oc1ccc(C)cc1/C=C/C(=O)c1ccc(Cl)cc1
- Activity (HCT-8 [1]): Active
- Activity (DLD-1 [2]): Active

Structure (SMILES): COc1ccc(C(=O)/C=C/c2ccccc2OC(=O)c2ccccc2OC(C)=O)cc1
- Activity (HCT-8 [1]): Active
- Activity (DLD-1 [2]): Active

Structure (SMILES): CC(=O)Oc1ccccc1C(=O)Oc1ccccc1/C=C/C(=O)c1ccc(C#N)cc1
- Activity (HCT-8 [1]): Active
- Activity (DLD-1 [2]): Active

Structure (SMILES): CC(=O)Oc1ccccc1C(=O)Oc1ccccc1/C=C/C(=O)c1ccc(Cl)cc1
- Activity (HCT-8 [1]): >50%
- Activity (DLD-1 [2]): >50%
